Test results taken from paper PMC5929363 (Radiology, 2017).

Columns and labels:
[1] = In vivo plasma stability/metabolites by HPLC-ICP-MS; design: species or system rat; settings: HPLC-ICP-MS of blood plasma
In short: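 Rat plasma sampled over 2 h after i.v. probe injection. HPLC/ICP-MS separated intact probe from any metabolites. Intact probe expressed as percentage of circulating gadolinium at each time point.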

[2] = tested on: BDL rat model of liver fibrosis; assay: Molecular MR imaging of liver fibrosis, BDL rat model, 1.5 T; assay type: in vivo; settings: for ΔCNR at 15 minutes post CM-101 / Area under the ΔCNR curve (AUC), liver vs muscle: 1.5 T
In short: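 Male CD rats underwent common bile duct ligation or sham surgery and were imaged at day 19. Imaging at 1.5 T under 1–2% isoflurane used respiratory-gated 3D inversion-recovery FLASH (TI 250 ms, TE 2.44 ms, effective TR ~1000 ms), before and up to 30 min after i.v. 10 μmol/kg. ΔCNR was liver-minus-muscle SNR, giving AUC and ΔCNR at the maximal diseased–control difference time. R1 maps (TI 50–1000 ms) were acquired pre and 30 min post and fitted voxelwise. Analysis was blinded.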

[3] = Gd blood plasma clearance in rats; assay type: in vivo; settings: rat, after 10 μmol/kg i.v., exponential decay fit, n=4/time point
In short: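 After i.v. probe injection, rat blood plasma sampled over 2 h (n = 4 per time point). Gadolinium quantified by HPLC/ICP-MS. Plasma concentration–time data fitted to exponential decay to give clearance half-life.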

Gd elimination route = assay type: in vivo; settings: rat, 24-hour collection period, % of the Gd recovered
[4] = tested on: CCl4 mouse model of liver fibrosis; assay: Molecular MR imaging of liver fibrosis, CCl4 mouse model, 7.0 T; assay type: in vivo
In short: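 C57BL6 mice received i.p. CCl4 0.4 μL/g (1:5 in olive oil) twice weekly for 10 weeks; controls received olive oil. Mice were imaged at baseline and 1 week after the last dose at 7.0 T under 1–2% isoflurane, using ungated T1-weighted RARE (TE 4.5 ms, factor 8, TR 600 ms) before and up to 30 min after i.v. 10 μmol/kg. Liver–muscle ΔCNR was analysed as AUC and at the time of maximal difference between fitted exponential curves. Analysis was blinded.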

[5] = Gd biodistribution in ex vivo rat tissue by ICP-MS
In short: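 Rats dosed i.v. with 10 μmol/kg probe. Tissues harvested ex vivo 1 and 14 days post-injection. Gadolinium measured by ICP-MS and expressed as % injected dose per gram of tissue.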

[6] = sham rats, n=11, 10 μmol/kg i.v.
[7] = baseline mice, n=11, 10 μmol/kg i.v.

For `CC(C)C[C@H](NC(=O)[C@@H]1CSSC[C@H](NC(=O)[C@H](Cc2c[nH]cn2)NC(=O)[C@H](Cc2c[nH]c3ccccc23)NC(=O)[C@H](CCCCNC(=O)CCC(C(=O)O)N2CCN(CC(=O)O)CCN(CC(=O)O)CCN(CC(=O)O)CC2)NC(=O)CNC(=O)CCC(C(=O)O)N2CCN(CC(=O)O)CCN(CC(=O)O)CCN(CC(=O)O)CC2)C(=O)N[C@@H]([C@@H](C)O)C(=O)N[C@@H]([C@@H](C)O)C(=O)N[C@@H](CCCCNC(=O)CCC(C(=O)O)N2CCN(CC(=O)O)CCN(CC(=O)O)CCN(CC(=O)O)CC2)C(=O)N[C@@H](Cc2ccccc2)C(=O)N2CCC[C@H]2C(=O)N[C@@H](Cc2c[nH]cn2)C(=O)N[C@@H](Cc2c[nH]cn2)C(=O)N[C@@H](Cc2ccc(O)cc2)C(=O)N1)C(=O)N[C@@H](Cc1ccc(O)cc1)C(=O)N[C@@H](Cc1ccc(-c2ccccc2)cc1)C(N)=O` (stereo partly drawn) [CM-101], which “Intact CM-101 as % of circulating Gd in plasma” value (“Intact CM-101 as %” for short) ([1]; 60 – 120 minutes post injection) is on record?
The value was “about 50%”.

And the “Intact CM-101 as %” value ([1]; 3 minutes post injection)?
Its value is 97%.

And the “Intact CM-101 as %” value ([1]; 15 minutes post injection)?
The value was 77%.

And the “ΔCNR at 15 minutes post CM-101” value ([2]; BDL rats, n=8, 10 μmol/kg i.v.)?
Its value is 13.6±3.2.

What about the “Change in liver R1 relaxation rate (ΔR1) 30 minutes post CM-101 injection” value ([2]; BDL rats, n=8, 1.5 T) of the same molecule?
Its value is 0.50 ± 0.23 s⁻¹.

And the “Area under the ΔCNR curve (AUC), liver vs muscle” value ([2]; BDL rats, n=8, 19 days post procedure, 10 μmol/kg i.v.)?
Its value is 73.1±17.1.

And the “Area under the ΔCNR curve (AUC), liver vs muscle” value [2, 6]?
The value was 23.2±15.2.

What about the “ΔCNR at 15 minutes post CM-101” value [2, 6] of the same molecule?
Its value is 5.7±4.2.

What about the “Change in liver R1 relaxation rate (ΔR1) 30 minutes post CM-101 injection” value ([2]; sham rats, n=11, 1.5 T) of the same molecule?
The value was 0.15 ± 0.14 s⁻¹.

What about the “Gd blood plasma clearance half-life t1/2” value [3] of the same molecule?
Its value is 6.8 ± 2.4 min.

What about the “Gd recovered found in the feces” value (Gd elimination route) of the same molecule?
Its value is 0.8%.

And the “Gd recovered found in the urine” value (Gd elimination route)?
Its value is 99.2%.

What about the “Area under the ΔCNR curve (AUC), liver vs muscle” value ([4]; CCl4 treated mice (10 weeks), n=8, 10 μmol/kg i.v.) of the same molecule?
The value was 601±150.

What about the “ΔCNR at 10 minutes post CM-101” value ([4]; CCl4 treated mice, n=8, 10 μmol/kg i.v.) of the same molecule?
The value was 18.3±6.5.

And the “Area under the ΔCNR curve (AUC), liver vs muscle” value [4, 7]?
Its value is 163±54.

What about the “ΔCNR at 10 minutes post CM-101” value [4, 7] of the same molecule?
The value was 5.2±1.0.

And the “Fold drop of tissue Gd levels from 24-hours to 14 days” value ([5]; rat tissues)?
Its value is “about 10 fold”.

What about the “Tissue Gd levels at 24-hours (upper bound over all tissues)” value ([5]; rat, all tissues, 24 hours after CM-101 injection) of the same molecule?
The value was < 3.9±0.6 %ID/g.

And the “Gd (% ID/g) @ 24-hours, Bone” value ([5]; rat, bone, 24 hours after 10 μmol/kg i.v., ICP-MS, n=7)?
The value was 0.07±0.02 % ID/g.

And the “Gd (% ID/g) @ 14-days, Bone” value ([5]; rat, bone, 14 days after 10 μmol/kg i.v., ICP-MS, n=8)?
Its value is 0.01 % ID/g.

What about the “Gd (% ID/g) @ 14-days, Kidney” value ([5]; rat, kidney, 14 days after 10 μmol/kg i.v., ICP-MS, n=8) of the same molecule?
The value was 0.33±0.12 % ID/g.
